From paper PMC5884014 (Neoplasia (New York, N.Y.), 2017)
Marks after values point to notes of the source that are not given here.

Tests used:
HCT116 = experiment: Cytotoxicity assay; type: cell-based, human; settings: Homo sapiens, HCT-116, 72 h
LS174T = experiment: Cytotoxicity assay; type: cell-based, human; settings: Homo sapiens, LS174T, 72 h
[1] = Toxicology examination: serum biochemistry; type: in vivo; settings: ICR mice, 5-FU 50 mg/kg i.p., SL-1 30, oxaliplatin 7.5, cisplatin 7.5 mg/kg i.v.
RKO cells [2] = experiment: Comet and modified comet assays; type: cell-based, human; settings: 24 h, SL-1 0.75 μM, 5-FU […], alone or combined
Procedure, shortened: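 RKO cells were exposed to the test compound and/or 5-FU for 24 h and then processed by comet assay. The read-out was tail moment, reported as means ± SD (n = 3) and compared by Student's t test. Synergy on tail moment was expressed as a combination index (CI).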

RKO = experiment: Cytotoxicity assay; type: cell-based, human; settings: Homo sapiens, RKO, 72 h
Colo205 = experiment: Cytotoxicity assay; type: cell-based, human; settings: Homo sapiens, COLO 205, 72 h
FHC = experiment: Cytotoxicity assay; type: cell-based, human; settings: Homo sapiens, FHC, 72 h
LoVo = experiment: Cytotoxicity assay; type: cell-based, human; settings: Homo sapiens, LoVo, 72 h
Caco-2 = experiment: Cytotoxicity assay; type: cell-based; settings: Homo sapiens, Caco-2, 72 h
HT-29 = experiment: Cytotoxicity assay; type: cell-based, human; settings: Homo sapiens, HT-29, 72 h
[3] = Toxicology examination: complete blood counts; type: in vivo; settings: ICR mice, 5-FU 50 mg/kg i.p., SL-1 30, oxaliplatin 7.5, cisplatin 7.5 mg/kg i.v.
RKO cells [4] = experiment: Annexin V staining assay; type: cell-based, human
DLD-1 = experiment: Cytotoxicity assay; type: cell-based, human; settings: Homo sapiens, DLD-1, 72 h
SW620 = experiment: Cytotoxicity assay; type: cell-based, human; settings: Homo sapiens, SW-620, 72 h
H3347 = experiment: Cytotoxicity assay; type: cell-based, human; settings: Homo sapiens, H3347, 72 h
[5] = tested on: HexA-rev and HexB-rev fragments; experiment: Guanine-N7 alkylation, Maxam-Gilbert method; type: binding; settings: 3'-end-labeled DNA, 37°C, 2 h, pH 7.4
Procedure, shortened: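 Sixty-four symmetrical hexanucleotide fragments (HexA-rev, HexB-rev) were 3′-end-labelled, gel-purified on polyacrylamide, and reacted with the test compound. Guanine-N7 alkylation sites were mapped by the Maxam-Gilbert method. A weighted consensus sequence logo was generated with Seq2Logo 3.4.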

Q: Which results are given for `O=c1[nH]cc(F)c(=O)[nH]1` [5-FU, 5-fluorouracil]?
A: IC50 (HCT116): 2.88 ± 0.33 µM; IC50 (LS174T): 18.6 ± 0.26 µM; ALP ([1]; 2 days): 359.25 ± 72.22 U/l; ALT ([1]; 2 days): 23.25 ± 4.97 U/l; AST ([1]; 2 days): 63.50 ± 13.24 U/l; BUN ([1]; 2 days): 23.65 ± 1.50 mg/dL; CRE ([1]; 2 days): 0.23 ± 0.1 mg/dL; GLU ([1]; 2 days): 577.25 ± 36.55 mg/dL; ALP ([1]; 14 days): 177.50 ± 119.69 U/l; BUN ([1]; 14 days): 22.20 ± 3.42 mg/dL; CRE ([1]; 14 days): 0.25 ± 0.10 mg/dL; GLU ([1]; 14 days): 244.00 ± 86.63 mg/dL; GOT/AST ([1]; 14 days): 53.00 ± 3.56 U/l; GPT/ALT ([1]; 14 days): 46.50 ± 7.85 U/l; tail moment (RKO cells [2]): 3.9 ± 0.4 μm; IC50 (RKO): 6.15 ± 1.63 µM; IC50 (Colo205): 6.8 ± 3.05 µM; IC50 (FHC): 21.9 ± 2.49 µM; IC50 (LoVo): 25.8 ± 0.74 µM; IC50 (Caco-2): > 50 µM; IC50 (HT-29): 2.27 ± 0.41 µM; BASO ([3]; 2 days): 0.01 ± 0.01 10^9/l; EO ([3]; 2 days): 0.06 ± 0.01* 10^9/l; HCT ([3]; 2 days): 27.94 ± 3.75 %; HGB ([3]; 2 days): 10.58 ± 2.62 g/dL; LYMPH ([3]; 2 days): 4.22 ± 0.45 10^9/l; MCH ([3]; 2 days): 14.94 ± 3.04 pg; MCHC ([3]; 2 days): 27.50 ± 4.71 g/dL; MCV ([3]; 2 days): 57.06 ± 3.75 fL; MONO ([3]; 2 days): 0.02 ± 0.01 10^9/l; NEUT ([3]; 2 days): 0.78 ± 0.40 10^9/l; PLT ([3]; 2 days): 873.00 ± 141.40** 10^9/l; RBC ([3]; 2 days): 4.98 ± 1.72* 10^12/l; WBC ([3]; 2 days): 5.09 ± 0.23 10^9/l; BASO ([3]; 14 days): 0.01 ± 0.01 10^9/l; EO ([3]; 14 days): 0.08 ± 0.01*** 10^9/l; HCT ([3]; 14 days): 45.53 ± 1.61 %; HGB ([3]; 14 days): 13.08 ± 0.25 g/dL; LYMPH ([3]; 14 days): 2.62 ± 0.94 10^9/l; MCH ([3]; 14 days): 16.25 ± 0.35 pg; MCHC ([3]; 14 days): 28.73 ± 0.48 g/dL; MCV ([3]; 14 days): 56.48 ± 1.73 fL; MONO ([3]; 14 days): 0.06 ± 0.10 10^9/l; NEUT ([3]; 14 days): 0.64 ± 0.17 10^9/l; PLT ([3]; 14 days): 745.75 ± 116.31* 10^9/l; RBC ([3]; 14 days): 8.06 ± 0.24*** 10^12/l; WBC ([3]; 14 days): 3.40 ± 1.21 10^9/l; mode of cell death (RKO cells [4]): mainly caused necrotic cell death; IC50 (DLD-1): 16.9 ± 5.3 µM; IC50 (SW620): 18.5 ± 4.05 µM; IC50 (H3347): 5.89 ± 0.5 µM

Q: For `CN(C)CCNC(=O)c1cccc(NC(=O)Nc2ccc(N(CCCl)CCCl)cc2)c1.Cl` [BO-1055], which “consensus sequence / binding pattern of guanine-N7 alkylation” value [5] is on record?
A: no distinct binding sequence

Q: Which “consensus sequence / binding pattern of guanine-N7 alkylation” value [5] does the source give for `Cc1ccc(Nc2c3ccccc3nc3c(C)cccc23)cc1NC(=O)Nc1ccc(N(CCCl)CCCl)cc1` [BO-1051] here?
A: no distinct binding sequence

Q: Which IC50 (HCT116) does the source give for `CCc1c2c(nc3ccc(OC(=O)N4CCC(N5CCCCC5)CC4)cc13)-c1cc3c(c(=O)n1C2)COC(=O)[C@]3(O)CC` [Irinotecan, irinotecan] here?
A: 1.38 ± 0.49 µM

Q: What about the IC50 (LS174T) of the same compound?
A: 1.36 ± 0.33 µM

Q: And the IC50 (RKO)?
A: 2.63 ± 1.05 µM

Q: What about the IC50 (Colo205) of the same compound?
A: 2.49 ± 0.48 µM

Q: And the IC50 (FHC)?
A: > 100 µM

Q: What about the IC50 (LoVo) of the same compound?
A: 9.69 ± 1.68 µM

Q: What about the IC50 (Caco-2) of the same compound?
A: 21.3 ± 7.34 µM

Q: What about the IC50 (HT-29) of the same compound?
A: 4.19 ± 0.29 µM

Q: And the IC50 (DLD-1)?
A: 1.72 ± 0.35 µM

Q: And the IC50 (SW620)?
A: 0.32 ± 0.1 µM

Q: And the IC50 (H3347)?
A: 2.93 ± 0.68 µM
